# Bioassay records as filed in PubChem.
# V1aR counter – agonists of human V1a receptor, primary screen, counter-screen for OXTR agonist project, fluorescence, CHO-V1R cells | actives 0.25% (n = 320,000) | Vasopressin V1a receptor (Homo sapiens), P37288 | activation, % at 3 µM | Fluo-8 calcium fluorescence, agonist mode; 0% DMSO, 100% 3 nM vasopressin;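 active = activation above the mean activation of all tested compounds plus 3 SD, per screening run, cut at about 20% in these data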;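 note: signal is peak over basal fluorescence ratio across a 100 second FLIPR read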
# Target sequence (P37288 whole entry, looked up): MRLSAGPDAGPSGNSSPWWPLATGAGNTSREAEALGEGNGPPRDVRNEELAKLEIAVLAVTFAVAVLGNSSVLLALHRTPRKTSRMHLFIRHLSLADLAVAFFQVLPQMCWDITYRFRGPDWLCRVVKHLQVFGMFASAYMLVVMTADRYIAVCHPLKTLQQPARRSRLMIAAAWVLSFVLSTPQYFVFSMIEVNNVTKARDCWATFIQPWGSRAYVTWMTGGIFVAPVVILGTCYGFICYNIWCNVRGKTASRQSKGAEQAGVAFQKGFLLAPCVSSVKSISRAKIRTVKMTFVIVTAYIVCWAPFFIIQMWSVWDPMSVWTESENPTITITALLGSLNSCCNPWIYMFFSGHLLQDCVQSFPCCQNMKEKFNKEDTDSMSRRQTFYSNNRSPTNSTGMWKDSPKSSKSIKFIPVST
# TAAR1 ag – human TAAR1 agonists, primary screen, Fluo-8 calcium fluorescence, CHO RD-HGA16 cells; Trace amine-associated receptor 1 (Homo sapiens), Q96RJ0; vehicle wells 0%, saturating PEA agonist 100%; activation, % at 3 µM; actives 0.99% (n = 360,000); AID 624467, 2012;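 active = activation above the mean activation of all test compounds in the run plus 3 SD, cut at about 38% in these data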
# Target sequence (Q96RJ0 whole entry, looked up): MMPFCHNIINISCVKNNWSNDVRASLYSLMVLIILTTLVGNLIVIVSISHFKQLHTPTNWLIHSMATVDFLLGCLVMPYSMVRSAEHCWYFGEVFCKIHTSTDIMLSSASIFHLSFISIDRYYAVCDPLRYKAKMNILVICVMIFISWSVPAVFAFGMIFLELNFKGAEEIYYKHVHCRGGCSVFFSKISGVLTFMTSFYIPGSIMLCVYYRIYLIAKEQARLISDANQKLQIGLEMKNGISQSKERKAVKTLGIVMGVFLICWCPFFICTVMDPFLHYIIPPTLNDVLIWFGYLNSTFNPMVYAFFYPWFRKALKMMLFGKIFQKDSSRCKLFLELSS
#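 Assay system: CHO-derived RD-HGA16 cells with stable Gα16 and human TAAR1; timing: 17-24 h seeding, 75 min 37 °C dye, 30 min RT; read-out: % activation from peak over basal fluorescence ratio, DMSO-to-PEA scaled; measured by: kinetic Fluo-8 calcium fluorescence; benchmarks: low control DMSO, high control PEA (EC100); doses: 3 µM single concentration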
# OXTR agonist – human OXTR agonists, primary screen, fluorescence, CHO-OTR cells, Fluo-8 calcium; actives 0.32% (n = 320,000); Fluo-8 calcium fluorescence; normalized: DMSO 0%, oxytocin 100%; activation, % at 3 µM; Oxytocin receptor (Homo sapiens), P30559;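 active = activation above the mean of all tested compounds plus 3 SD, cutoff set per screening run, cut at about 20% in these data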;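 note: peak over basal fluorescence ratio from a 100 s FLIPR kinetic read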
# OXTR potentiator – human OXTR potentiators, primary screen, fluorescence, CHO-OTR cells, Fluo-8 calcium. Fluo-8 calcium fluorescence, potentiator mode; 0% = oxytocin EC15, 100% = EC100. activation, % at 3 µM. AID 2445, 2010. actives 0.061% (n = 320,000). Oxytocin receptor (Homo sapiens), P30559;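 active = activation above that plate's cutoff, the mean activation of tested compounds plus 3 SD, cut at about 6.6% in these data, passing the limit was not always enough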;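 note: 100% uses oxytocin at 75 nM as the full agonist control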
#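 Replication – single well per compound, singlicate · Assay system – CHO cell line stably expressing human OTR · Timing – 6 min pre-incubation, 100 s read · Measure – normalized max/min fluorescence ratio, % activation · Doses – 3.0 µM, one dose · Detection – Fluo-8 calcium dye fluorescence · Probe or stimulus – oxytocin near EC15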
# TAAR1 antagonist – human TAAR1 antagonists, primary screen, Fluo-8 calcium fluorescence, CHO RD-HGA16 cells | inhibition, % at 3 µM | antagonist | Trace amine-associated receptor 1 (Homo sapiens), Q96RJ0 | AID 624466, 2012 | actives 1.5% (n = 360,000);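 active = inhibition above a per-plate cutoff, the mean inhibition of test compounds on that plate plus 3 SD, cut at about 49% in these data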;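 note: 0% = DMSO plus EC80 beta-PEA response and 100% = DMSO alone without agonist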
#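 test system = CHO RD-HGA16 cells bearing hTAAR1 | replication = singlicate | controls = DMSO-only wells and EC80 β-PEA-stimulated wells | reagent = EC80 β-phenethylamine stimulus | read-out basis = percent inhibition of PEA-evoked calcium signal, max/basal emission ratio | schedule = seeding 17-24 h prior, 75-min 37 °C, 30-min RT dye loading | signal = kinetic Fluo-8 calcium fluorescence measurement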
# TAAR1 ag conf – human TAAR1 agonists, retest of hits, confirmation, Fluo-8 calcium fluorescence, CHO RD-HGA16 cells; shares compounds with TAAR1 ag; scaled: DMSO 0%, maximal phenethylamine 100%; activation, % at 3 µM; actives 82% (n = 2,400); AID 651783, 2012;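 active = activation above a cutoff set at the run's mean compound activation plus 3 SD, cut at about 39% in these data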
# Ga16 ag counter – nonselective calcium mobilization agonists, CHO-Ga16 cells, counter-screen for hTAAR1 agonist project, cell-based, fluorescence, CHO-Ga16 parental line | shares compounds with TAAR1 ag | actives 50% (n = 2,400) | AID 651787, 2012 | activation, % at 3 µM | Fluo-8 calcium fluorescence; normalized to maximal ATP response, DMSO zero;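 active = activation above the run cutoff, the mean activation over all tested wells plus 3 SD, cut at about 12% in these data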;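 note: 0% = DMSO wells and 100% = maximal ATP response on the peak over basal ratio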
# TAAR1 desens – TAAR1 desensitization by agonist hits, confirmation, counter-screen for TAAR1 agonist project, cell-based, fluorescence, tachyphylaxis. shares compounds with TAAR1 ag. CHO RD-HGA16 hTAAR1, Fluo-8 calcium, beta-PEA response inhibition. inhibition, % at 3 µM. actives 46% (n = 2,400). AID 651951, 2012;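 active = inhibition above the run cutoff, the mean inhibition of all test compounds plus 3 SD, cut at about 49% in these data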;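 note: beta-PEA stimulus applied at its EC80; loss of beta-PEA calcium signal after compound pretreatment read as receptor desensitization; 0% = DMSO with beta-PEA at EC80 and 100% = DMSO alone without agonist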
# Ga16 antag count – inhibition of ATP-evoked calcium response in CHO-Ga16 cells, counter-screen for TAAR1 agonist project, cell-based, fluorescence; shares compounds with TAAR1 ag; CHO-Ga16 ATP-induced calcium, Fluo-8 fluorescence; inhibition, % at 3 µM; actives 39% (n = 2,400); AID 651952, 2012;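 active = inhibition above the plate's mean compound inhibition plus 3 SD, computed per plate, cut at about 22% in these data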;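 note: 0% = EC80 ATP with DMSO and 100% = DMSO wells without ATP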
# Active calls of the source: *; x = no result given; ! = not confirmed by another sample. Compounds with a hit are over-represented: about 2.3% of the library has one in this group of screens.
SMILES,V1aR counter,TAAR1 ag,OXTR agonist,OXTR potentiator,TAAR1 antagonist,TAAR1 ag conf,Ga16 ag counter,TAAR1 desens,Ga16 antag count
Cc1ccc(NS(=O)(=O)c2ccc(NC(=O)C(C)Sc3ccc(Cl)cc3)cc2)c(C)c1 (centres undefined),6,51*,6,-14,18,25,10,21,26*
CC(C)C(NC(=O)c1ccc(C(C)(C)C)cc1)C(=O)NCc1ccccn1 (centres undefined),-1,11,-2,4,-11,x,x,x,x
CN1CCN(CC(=O)Nc2nc(-c3ccccc3)cs2)CC1,1,-1,2,-9,-14,x,x,x,x
Cc1onc(-c2ccccc2)c1C(=O)NNC(=S)NC(=O)/C=C/c1cccs1,24*,115*,29*,-11,69*,107*,94*,79*,62*
NC(Cc1ccc(C(F)(F)F)cc1)c1csc(Nc2ccc(C(=O)c3ccccc3)cc2)n1 (centres undefined),x,36,x,x,27,x,x,x,x
Cc1cc2nc(NCCCO)n(CC(=O)c3cc(C(C)(C)C)c(O)c(C(C)(C)C)c3)c2cc1C,-1,49*,4,-10,44,53*,30*,41,34*
CCOc1cccc(-c2c(C(=O)N/N=C(\C)c3cccs3)nnn2-c2nonc2N)c1,36*,132*,36*,-11,88*,134*,98*,97*,70*
CC(C)N1CCN(Cc2ccsc2)CC1CCO (centres undefined),0,0,1,-1,-20,x,x,x,x
CCOC(=O)[C@H]1[C@H]2COc3ccc(OC)cc3[C@@H]2N2C(=O)CN(CCc3c[nH]c4ccccc34)C(=O)[C@@]12C,2,21,4,-2,35,x,x,x,x
COc1cc(SC)ccc1C(=O)Nc1nccs1,-1,4,0,-10,-3,x,x,x,x
O=C(Nc1ccc(Cl)cc1C(F)(F)F)c1ccccc1Cl,-2,-1,-4,-4,-3,x,x,x,x
COC(=O)c1ccc(CNCC(O)COc2ccc(-c3ccccc3)cc2)cc1 (centres undefined),19,56*,7,-6,18,27,22*,28,30*
N#C/C(=C\c1cccs1)C(=O)c1ccccc1Cl,1,59*,-1,3,54*,53*,33*,72*,59*
CCOC(=O)Cc1nnc(NC(=O)Nc2ccccc2)s1,2,45*,-2,-22,26,67*,4,42,4
CC(C)c1ccc(/C=C/C(=O)NCCC2=CCCCC2)cc1,1,1,-1,-1,4,x,x,x,x
CCCCCCCCCCCCCCCC[n+]1ccccc1,x,52*!,x,x,73*,32,4,37,17
COc1cccc(-c2ncc3ccccc3c2COC(=O)N2CCCCC2)c1,-1,12,-1,-7,37,x,x,x,x
O=C(NCCc1cccs1)C1CC(c2cccc(F)c2)=NO1 (centres undefined),1,59*,1,-5,85*,73*,5,94*,4
O=C(CCN1CCC(c2ccccc2)C1)c1ccccc1 (centres undefined),0,x,0,-6,x,x,x,x,x
O=C(Nc1ccccc1)N1CCc2ccccc2C1,0,48*,1,-8,20,54*,5,14,5
O=C(Nc1ccccc1)Nc1nncs1,0,x,1,-8,x,x,3,x,7
Cc1ccc(CS(=O)(=O)CCC(=O)NCc2ccccc2Cl)cc1,2,-1,-1,-7,-15,x,x,x,x
Clc1ccc(-n2ncc3c(NCc4ccco4)ncnc32)cc1,0,6,0,3,-10,x,x,x,x
Cc1nn(CC(=O)N/N=C/c2cccs2)c(C)c1[N+](=O)[O-],1,57*,1,-2,38,80*,6,72*,4
C[C@@H]1CN([C@@H](C)CO)C(=O)c2cc(N(C)C)ccc2O[C@@H](C)CCCCO[C@@H]1CN(C)S(=O)(=O)c1cccs1,x,0,x,x,-3,x,x,x,x
SMILES,V1aR counter,TAAR1 ag,OXTR agonist,OXTR potentiator,TAAR1 antagonist,TAAR1 ag conf,Ga16 ag counter,TAAR1 desens,Ga16 antag count
Cc1nc(N)c(C#N)c(-c2ccccc2Cl)c1C,6,73*,3,-7,-8,66*,44*,6,9
O=C(O)C1C2CCC(C2)C1C(=O)NCCC1=CCCCC1 (centres undefined),1,80*,1,-5,85*,94*,4,77*,0
COc1ccc(N=Cc2sc(O)c3ccccc23)cc1,77*,84*,58*,-25,64*,46*,72*,53*,69*
O=C(N/N=C/c1cccc(Oc2ccccc2)c1)c1cccc(O)c1,x,4,x,x,37,x,x,x,x
O=C(CN1CCc2ccccc2C1)c1cccs1,0,75*,0,-10,25,86*,3,46,-1
FC(F)C(F)(F)c1cc(-c2ccc(Cl)cc2)n[nH]1,22*,63*,21*,-19,49,57*,22*,48,26*
CCc1ccc(C(O)c2ncc(-c3cccc(F)c3)[nH]2)cc1 (centres undefined),x,2,x,x,10,x,x,x,x
NNC(=O)c1ccc(COc2ccc3ccccc3c2)cc1,9,72*,8,-17,-12,93*,51*,49*,23*
O=C(NCCN1CCC(n2c(=O)[nH]c3ccccc32)CC1)c1ccccc1Cl,x,5,x,x,12,x,x,x,x
Cc1ccc(CNC(=O)OC2CC3CC2[C@H]2CCCCN2C3=O)cc1 (some centres undefined),x,54*,x,x,-11,0,0,10,13
N#CC1(Nc2cccc(Br)c2)C(=O)Nc2ccccc21 (centres undefined),5,83*,13,-12,26,54*,32*,52*,42*
